Activity calls are given as the source filed them. The rule behind the calls is not given here.
Assays:
PC-3 [1] = assay: Cell cycle arrest in human PC3 cells assessed as accumulation at G0/G1 phase after 24 hrs by propidium iodide staining-based flow cytometric method; format: functional
PC-3 [2] = assay: Induction of reactive oxygen species formation in human PC3 cells at 1 to 2 uM after 6 hrs by DCFDA staining-based flow cytometric method; format: functional, cell-based
How it was run: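 PC-3 cells at 1 x 10^5 cells/mL adhered overnight, then exposed to 1 or 2 µM. Medium replaced with DCFDA (10 µM) for 0.5 h at room temperature in the dark; fluorescence read by flow cytometry (ex 488 nm, em 530 nm). Mean ± SEM of three experiments, one-way ANOVA with Dunnett's test.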

PC-3 [3] = assay: Potency index, ratio of curcumin IC50 to test compound IC50 for human PC3 cells; format: functional
DU-145 = assay: Potency index, ratio of curcumin IC50 to test compound IC50 for human DU145 cells; format: functional
PC-3 [4] = assay: Induction of apoptosis in human PC3 cells assessed as apoptotic body formation at 1 uM after 48 hrs by acridine orange/ethidium bromide staining-based fluorescence inverted microscopic method; format: functional, cell-based
How it was run: (§1)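 PC-3 cells (25000/well) grown 24 h, then exposed 48 h to 0.5, 1 or 2 µM with DMSO control. After PBS wash, stained with acridine orange and ethidium bromide (10 µg/mL each) and imaged at once by fluorescence inverted microscopy (ex 488 nm, em 530 nm, 200x).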

PC-3 [5] = assay: Cytotoxicity against human PC3 cells assessed as inhibition of cell viability after 48 hrs by MTT assay; format: functional, cell-based; settings: PC-3, 48 h
How it was run: (§2)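 Cells were seeded at 2.5‒5 x 10^3 per well in DMEM or RPMI with 10% FBS and grown 24 h at 37 °C under CO2. Compounds diluted in medium were added alongside vehicle control for 48 h. MTT (0.5 mg/mL) was added for 4 h, formazan dissolved in DMSO and absorbance read at 570 nm. IC50 is the concentration giving 50% loss of viability; mean ± SD of three experiments, each in triplicate.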

PC-3 [6] = assay: Induction of apoptosis in human PC3 cells assessed as blebbing of cell membrane at 0.5 uM after 48 hrs by acridine orange/ethidium bromide staining-based fluorescence inverted microscopic method; format: functional; how it was run: as §1
HeLa = assay: Cytotoxicity against human HeLa cells assessed as inhibition of cell viability after 48 hrs by MTT assay; format: functional, cell-based; how it was run: as §2
PC-3 [7] = assay: Induction of apoptosis in human PC3 cells assessed as early apoptotic cells at 2 uM after 24 hrs by FITC-annexin V/propidium iodide staining-based flow cytometric method (reference value: 7.62%); format: functional
PC-3 [8] = assay: Induction of apoptosis in human PC3 cells assessed as nuclei fragmentation at 1 to 2 uM after 48 hrs by DAPI staining-based fluorescence microscopic method; format: functional, cell-based
How it was run: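 PC-3 cells (25000/well) adhered overnight, then treated 48 h at 1 or 2 µM. After PBS wash, fixed 20 min in 4% neutral buffered formalin, permeabilized 5 min with 0.2% Triton X, and stained 10 min at room temperature with DAPI (1 µg/mL). Nuclei viewed by fluorescence microscopy (ex 350 nm, em 460 nm, 200x).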

COc1cc(OC)c(/C=C/C(=O)/C=C/c2nc3ccccn3c2-c2ccc(F)c(F)c2)c(OC)c1
Activity (PC-3 [1]): Dose-dependent effect
Activity (PC-3 [2]): Active
Ratio IC50 (PC-3 [3]): 8.9
Ratio IC50 (DU-145): 11.1
Activity (PC-3 [4]): Active
IC50 (PC-3 [5]): 2110 nM
Activity (PC-3 [6]): Active
IC50 (HeLa): 2530 nM
Activity (PC-3 [7]): 3.4%
Activity (PC-3 [8]): Active
